Values after ≈ are worked out from the molar mass of the structure shown.
Key:
[1] = molecular target: T1, Multidrug efflux pump subunit AcrB (Escherichia coli (strain K12)) (UniProt P31224); assay: Inhibition of AcrB in multidrug-resistant Escherichia coli BW25113 assessed as potentiation of chloramphenicol-induced antibacterial activity by measuring chloramphenicol MIC at 8 ug/ml by checkerboard titration method (reference value: 8 ug/ml); settings: dose 8.0 µg/ml
T1 sequence (whole entry): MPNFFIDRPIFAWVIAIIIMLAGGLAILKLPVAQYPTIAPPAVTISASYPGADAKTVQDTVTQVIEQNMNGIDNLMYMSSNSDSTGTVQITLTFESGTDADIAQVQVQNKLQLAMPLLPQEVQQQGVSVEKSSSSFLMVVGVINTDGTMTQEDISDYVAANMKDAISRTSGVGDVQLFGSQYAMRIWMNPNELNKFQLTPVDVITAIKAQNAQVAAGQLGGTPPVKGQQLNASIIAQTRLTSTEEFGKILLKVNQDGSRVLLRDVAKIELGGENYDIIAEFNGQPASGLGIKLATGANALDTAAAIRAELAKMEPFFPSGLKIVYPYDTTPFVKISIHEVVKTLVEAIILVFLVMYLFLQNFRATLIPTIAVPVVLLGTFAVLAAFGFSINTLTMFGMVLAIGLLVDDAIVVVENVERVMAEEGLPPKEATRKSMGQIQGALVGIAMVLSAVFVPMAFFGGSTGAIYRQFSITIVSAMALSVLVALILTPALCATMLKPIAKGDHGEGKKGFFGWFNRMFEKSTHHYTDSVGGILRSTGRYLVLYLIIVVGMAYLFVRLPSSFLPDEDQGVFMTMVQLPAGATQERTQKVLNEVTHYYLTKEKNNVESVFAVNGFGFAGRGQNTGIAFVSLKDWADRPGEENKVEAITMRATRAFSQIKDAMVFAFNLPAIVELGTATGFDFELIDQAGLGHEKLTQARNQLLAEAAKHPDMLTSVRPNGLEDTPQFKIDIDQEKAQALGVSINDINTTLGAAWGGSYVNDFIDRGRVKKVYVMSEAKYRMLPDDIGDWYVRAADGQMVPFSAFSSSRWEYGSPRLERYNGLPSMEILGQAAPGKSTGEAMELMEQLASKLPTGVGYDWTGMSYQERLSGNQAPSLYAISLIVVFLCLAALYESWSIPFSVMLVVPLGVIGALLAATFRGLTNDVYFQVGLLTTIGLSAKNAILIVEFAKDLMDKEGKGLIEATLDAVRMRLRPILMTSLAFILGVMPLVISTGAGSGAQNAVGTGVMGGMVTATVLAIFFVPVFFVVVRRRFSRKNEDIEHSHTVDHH

[2] = molecular target: T1, Multidrug efflux pump subunit AcrB (Escherichia coli (strain K12)); settings: Escherichia coli BW25113; dose 128.0 µg/ml
[3] = molecular target: T1, Multidrug efflux pump subunit AcrB (Escherichia coli (strain K12)); assay: Inhibition of AcrB in multidrug-resistant Escherichia coli BW25113 assessed as potentiation of tetraphenylphosphonium-induced antibacterial activity by measuring tetraphenylphosphonium MIC at 16 ug/ml by checkerboard titration method (reference value: 1024 ug/ml); settings: dose 16.0 µg/ml
[4] = molecular target: T1, Multidrug efflux pump subunit AcrB (Escherichia coli (strain K12)); assay: Inhibition of AcrB in multidrug-resistant Escherichia coli BW25113 assessed as potentiation of levofloxacin-induced antibacterial activity by measuring levofloxacin MIC at 64 ug/ml by checkerboard titration method (reference value: 0.06 ug/ml); settings: dose 64.0 µg/ml
[5] = molecular target: T1, Multidrug efflux pump subunit AcrB (Escherichia coli (strain K12)); assay: Inhibition of AcrB in multidrug-resistant Escherichia coli BW25113 assessed as potentiation of tetraphenylphosphonium-induced antibacterial activity by measuring tetraphenylphosphonium MIC at 64 ug/ml by checkerboard titration method (reference value: 1024 ug/ml); settings: dose 64.0 µg/ml
[6] = molecular target: T1, Multidrug efflux pump subunit AcrB (Escherichia coli (strain K12)); settings: Escherichia coli BW25113; dose 8.0 µg/ml
[7] = molecular target: T1, Multidrug efflux pump subunit AcrB (Escherichia coli (strain K12)); assay: Inhibition of AcrB in multidrug-resistant Escherichia coli BW25113 assessed as potentiation of tetraphenylphosphonium-induced antibacterial activity by measuring tetraphenylphosphonium MIC at 8 ug/ml by checkerboard titration method (reference value: 1024 ug/ml); settings: dose 8.0 µg/ml
[8] = molecular target: T1, Multidrug efflux pump subunit AcrB (Escherichia coli (strain K12)); assay: Inhibition of AcrB in multidrug-resistant Escherichia coli BW25113 assessed as potentiation of levofloxacin-induced antibacterial activity by measuring levofloxacin MIC at 32 ug/ml by checkerboard titration method (reference value: 0.06 ug/ml); settings: dose 32.0 µg/ml
[9] = molecular target: T1, Multidrug efflux pump subunit AcrB (Escherichia coli (strain K12)); assay: Inhibition of AcrB in multidrug-resistant Escherichia coli BW25113 assessed as potentiation of tetraphenylphosphonium-induced antibacterial activity by measuring tetraphenylphosphonium MIC at 32 ug/ml by checkerboard titration method (reference value: 1024 ug/ml); settings: dose 32.0 µg/ml
[10] = molecular target: T1, Multidrug efflux pump subunit AcrB (Escherichia coli (strain K12)); settings: Escherichia coli BW25113; dose 64.0 µg/ml
[11] = molecular target: T1, Multidrug efflux pump subunit AcrB (Escherichia coli (strain K12)); assay: Inhibition of AcrB in multidrug-resistant Escherichia coli BW25113 assessed as potentiation of chloramphenicol-induced antibacterial activity by measuring chloramphenicol MIC at 64 ug/ml by checkerboard titration method (reference value: 8 ug/ml); settings: dose 64.0 µg/ml
[12] = molecular target: T1, Multidrug efflux pump subunit AcrB (Escherichia coli (strain K12)); assay: Inhibition of AcrB in multidrug-resistant Escherichia coli BW25113 assessed as potentiation of chloramphenicol-induced antibacterial activity by measuring chloramphenicol MIC at 32 ug/ml by checkerboard titration method (reference value: 8 ug/ml); settings: dose 32.0 µg/ml
[13] = molecular target: T1, Multidrug efflux pump subunit AcrB (Escherichia coli (strain K12)); assay: Inhibition of AcrB in multidrug-resistant Escherichia coli BW25113 assessed as potentiation of chloramphenicol-induced antibacterial activity by measuring chloramphenicol MIC at 16 ug/ml by checkerboard titration method (reference value: 8 ug/ml); settings: dose 16.0 µg/ml
[14] = molecular target: T1, Multidrug efflux pump subunit AcrB (Escherichia coli (strain K12)); assay: Inhibition of AcrB in multidrug-resistant Escherichia coli BW25113 assessed as potentiation of erythromycin-induced antibacterial activity by measuring erythromycin MIC at 128 ug/ml by checkerboard titration method (reference value: 64 ug/ml); settings: dose 128.0 µg/ml
[15] = molecular target: T1, Multidrug efflux pump subunit AcrB (Escherichia coli (strain K12)); assay: Inhibition of AcrB in multidrug-resistant Escherichia coli BW25113 assessed as potentiation of chloramphenicol-induced antibacterial activity by measuring chloramphenicol MIC at 128 ug/ml by checkerboard titration method (reference value: 8 ug/ml); settings: dose 128.0 µg/ml
Cell membrane = assay: Induction of outer membrane permeabilization in wild type Escherichia coli BW25113 assessed as increase in nitrocefin hydrolysis at 128 ug/ml in presence of CCCP by spectroscopic analysis; settings: dose 128 µg/ml
Summary of the method: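 Intact E. coli were treated with 10 μM CCCP to block nitrocefin efflux, then given compound, nothing, or polymyxin B as permeabilizer control. Nitrocefin was added, and hydrolysis by periplasmic β-lactamase was followed as the rise in absorbance at 490 nm. Duplicate experiments were run on different days.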

[16] = molecular target: T1, Multidrug efflux pump subunit AcrB (Escherichia coli (strain K12)); assay: Inhibition of AcrB in multidrug-resistant Escherichia coli BW25113 assessed as potentiation of levofloxacin-induced antibacterial activity by measuring levofloxacin MIC at 128 ug/ml by checkerboard titration method (reference value: 0.06 ug/ml); settings: dose 128.0 µg/ml

Row | Structure (SMILES) | MIC [1] | MIC [2] | MIC [3] | MIC [4] | MIC [5] | MIC [6] | MIC [7] | MIC [8] | MIC [9] | MIC [10] | MIC [11] | MIC [12] | MIC [13] | MIC [14] | MIC [15] | Activity (Cell membrane) | MIC [16]
1 | CC1(C)CC(=O)c2ccc(OCC(=O)Nc3ccc(C#N)c(C(F)(F)F)c3)cc2O1 | 8 µg/mL | 16 µg/mL (≈ 38.2 µM) | 1020 µg/mL | 0.06 µg/mL | 256 µg/mL | 16 µg/mL (≈ 38.2 µM) | 1020 µg/mL | 0.06 µg/mL | 512 µg/mL | 16 µg/mL (≈ 38.2 µM) | 4 µg/mL | 8 µg/mL | 8 µg/mL |  |  |  | 
2 | CC1(C)CCc2c(Cn3cnnn3)cc3c(OCc4ccc(OC(F)(F)F)cc4)cccc3c2O1 | 8 µg/mL | 16 µg/mL (≈ 33 µM) | 1020 µg/mL | 0.06 µg/mL | 1020 µg/mL | 16 µg/mL (≈ 33 µM) | 1020 µg/mL | 0.06 µg/mL | 1020 µg/mL | 16 µg/mL (≈ 33 µM) | 8 µg/mL | 8 µg/mL | 8 µg/mL | 32 µg/mL | 4 µg/mL | Not Active | 0.06 µg/mL
3 | CC1(C)CCc2c(Cn3cnnn3)cc3c(OCc4ccc([N+](=O)[O-])cc4)cccc3c2O1 | 8 µg/mL | 16 µg/mL (≈ 35.9 µM) | 1020 µg/mL | 0.06 µg/mL | 1020 µg/mL | 16 µg/mL (≈ 35.9 µM) | 1020 µg/mL | 0.06 µg/mL | 1020 µg/mL | 16 µg/mL (≈ 35.9 µM) | 8 µg/mL | 8 µg/mL | 8 µg/mL | 64 µg/mL | 8 µg/mL | Not Active | 0.06 µg/mL
4 | COc1cccc(COc2cccc3c4c(c(C(=O)O)cc23)CCC(C)(C)O4)c1 | 8 µg/mL | 16 µg/mL (≈ 40.8 µM) | 1020 µg/mL | 0.06 µg/mL | 512 µg/mL | 16 µg/mL (≈ 40.8 µM) | 1020 µg/mL | 0.06 µg/mL | 1020 µg/mL | 16 µg/mL (≈ 40.8 µM) | 4 µg/mL | 8 µg/mL | 8 µg/mL | 16 µg/mL | 4 µg/mL | Not Active | 0.06 µg/mL
5 | CC1(C)CCc2c(C(=O)N3CCOCC3)cc3c(OCc4ccccc4)cccc3c2O1 | 8 µg/mL | 16 µg/mL (≈ 37.1 µM) | 512 µg/mL | 0.03 µg/mL | 512 µg/mL | 16 µg/mL (≈ 37.1 µM) | 512 µg/mL | 0.03 µg/mL | 512 µg/mL | 16 µg/mL (≈ 37.1 µM) | 4 µg/mL | 4 µg/mL | 4 µg/mL | 8 µg/mL | 4 µg/mL | Not Active | 0.03 µg/mL
6 | C=CC(=O)Nc1ccc(COc2cccc3c4c(c(C(=O)N5CCOCC5)cc23)CCC(C)(C)O4)cc1 | 4 µg/mL | 16 µg/mL (≈ 32 µM) | 512 µg/mL | 0.06 µg/mL | 128 µg/mL | 16 µg/mL (≈ 32 µM) | 512 µg/mL | 0.06 µg/mL | 256 µg/mL | 16 µg/mL (≈ 32 µM) | 4 µg/mL | 4 µg/mL | 4 µg/mL | 8 µg/mL | 2 µg/mL | Not Active | 0.01 µg/mL

Source: ChEMBL document CHEMBL4732114, “Design and structural optimization of novel 2H-benzo[h]chromene derivatives that target AcrB and reverse bacterial multidrug resistance” (Eur J Med Chem, 2021)
